In ChEMBL document CHEMBL1156852, “Synthesis and biological evaluation of simple methoxylated chalcones as anticancer, anti-inflammatory and antioxidant agents” (Bioorg Med Chem, 2010) one finds inhibition, Activity and inhibition of growth data, which are given here for 11 compounds.

What is called inhibition is how much of the control response was suppressed.

In data set [1] the test system is THP-1. The data set can be described thus: Antiinflammatory activity in human THP1 cells assessed as inhibition of LPS-induced IL6 release at 1 uM preincubated for 30 mins before LPS challenge by ELISA. In kind it is functional. The method, boiled down: (§1)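 PMA-differentiated THP-1 cells grown in RPMI 1640 with 10% FBS, penicillin and streptomycin. Compounds in 0.5% DMSO were added and preincubated 30 min at 37 °C, then cells were stimulated with E. coli 0127:B8 LPS. Released cytokine was quantified with a BD Biosciences kit per the manufacturer. Percent inhibition of release was calculated versus control. Cytotoxicity was checked in parallel by CCK-8.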
On the technique in general: ELISA stands for enzyme-linked immunosorbent assay.

Data set [2] deals with THP-1. The data set can be described thus: Antiinflammatory activity in human THP1 cells assessed as inhibition of LPS-induced TNFalpha release at 1 uM preincubated for 30 mins before LPS challenge by ELISA. In kind it is functional. The method, boiled down:
as §1

A short description of data set [3]: Toxicity against […] assessed as cell growth. Type of data set: cell-based. Also noted: concentration or dose not given beside the values.
Data set [4] has as its system THP-1. The data set can be described thus: Antiinflammatory activity in human THP1 cells assessed as inhibition of LPS-induced IL6 release at 10 uM preincubated for 30 mins before LPS challenge by ELISA. Type of data set: functional.
In data set [5] the test system is ACHN. The experiment in a line: Growth inhibition of human ACHN cells at 10 uM after 48 hrs by propidium iodide assay. To be noted: read-out: GI.
The subject of data set [6] is HCT-116. The experiment in a line: Growth inhibition of human HCT116 cells at 10 uM after 48 hrs by propidium iodide assay. To be noted: HCT-116, 48 h, read-out: GI.
In data set [7] the test system is NCI-H460. The experiment in a line: Growth inhibition of human H460 cells at 10 uM after 24 hrs by propidium iodide assay. Type of data set: functional. The note with it: NCI-H460, 24 h, read-out: GI.
In data set [8] the test system is PANC-1. The experiment in a line: Growth inhibition of human PANC1 cells at 10 uM after 48 hrs by propidium iodide assay. The note with it: PANC-1, 48 h, read-out: GI.
The test system of data set [9] is Radical scavenging activity. The experiment in a line: Antioxidant activity assessed as radical DPPH scavenging activity at 1 mM/mL. In kind it is functional. In outline: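 DPPH radical scavenging by the Blois method. Compound stock solutions (1 mM) were mixed with 0.3 mM DPPH in methanol in a 3 mL total reaction and left to react at room temperature.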
A general note: The DPPH test is a chemical assay of radical scavenging.

The subject of data set [10] is Calu-1. The experiment in a line: Growth inhibition of human Calu1 cells at 10 uM after 24 hrs by propidium iodide assay. To be noted: Calu-1, 24 h, read-out: GI. Type of data set: functional.
Data set [11] relates to THP-1. The data set can be described thus: Antiinflammatory activity in human THP1 cells assessed as inhibition of LPS-induced TNFalpha release at 10 uM preincubated for 30 mins before LPS challenge by ELISA. Type of data set: functional.
In data set [12] the test system is HCT-116. The data set can be described thus: Growth inhibition of human HCT116 cells at 500 nM after 48 hrs by propidium iodide assay. The note with it: HCT-116, 48 h, read-out: GI.
In data set [13] the test system is Calu-1. The data set can be described thus: Growth inhibition of human Calu1 cells at 500 nM after 24 hrs by propidium iodide assay. Type of data set: functional. The note with it: Calu-1, 24 h, read-out: GI.
Data set [14] deals with PANC-1. The experiment in a line: Growth inhibition of human PANC1 cells at 500 nM after 24 hrs by propidium iodide assay. In kind it is functional. To be noted: PANC-1, 24 h, read-out: GI.
In data set [15] the test system is ACHN. The experiment in a line: Growth inhibition of human ACHN cells at 500 nM after 48 hrs by propidium iodide assay. The note with it: read-out: GI.
In data set [16] the test system is NCI-H460. The data set can be described thus: Growth inhibition of human H460 cells at 500 nM after 48 hrs by propidium iodide assay. The note with it: NCI-H460, 48 h, read-out: GI.
Data set [17] concerns NCI-H460. The experiment in a line: Growth inhibition of human H460 cells at 700 nM after 48 hrs by propidium iodide assay. The note with it: NCI-H460, 48 h, read-out: GI.
Data set [18] deals with Calu-1. The data set can be described thus: Growth inhibition of human Calu1 cells at 700 nM after 24 hrs by propidium iodide assay. Type of data set: functional. To be noted: Calu-1, 24 h, read-out: GI.
The subject of data set [19] is HCT-116. The experiment in a line: Growth inhibition of human HCT116 cells at 700 nM after 48 hrs by propidium iodide assay. To be noted: HCT-116, 48 h, read-out: GI.
Data set [20] relates to PANC-1. The experiment in a line: Growth inhibition of human PANC1 cells at 700 nM after 48 hrs by propidium iodide assay. To be noted: PANC-1, 48 h, read-out: GI.
Data set [21] has as its system ACHN. The data set can be described thus: Growth inhibition of human ACHN cells at 700 nM after 48 hrs by propidium iodide assay. To be noted: read-out: GI.

As to `C[C@@H]1C[C@H]2[C@@H]3CCC4=CC(=O)C=C[C@]4(C)[C@@]3(F)[C@@H](O)C[C@]2(C)[C@@]1(O)C(=O)CO` [DEXAMETHASONE], the inhibition at 1 µM in the data set on THP-1 [1] is 84%; in the data set on THP-1 [2] it was 73%. The Activity in [3] is listed as 0%.
With `COc1cc(/C=C/C(=O)c2ccc(Cl)cc2)cc(OC)c1OC`, the values for the inhibition at 10 µM in the data set with THP-1 [4] and in the data set with THP-1 [11] were 100% and 98%, respectively. For the same compound, the inhibition of growth at 10 µM with ACHN [5] is 57%; in the data set on HCT-116 [6], 92%; in the data set with NCI-H460 [7] it was 54%; in the data set with PANC-1 [8], 66%; in the data set on Calu-1 [10] it was 67%. Moreover, the Activity in [3] worked out at 79%; in data set [9], 36.5%.
For the compound `COc1ccc(C(=O)/C=C/c2ccc(OC)cc2OC)cc1`, the values for the inhibition at 10 µM in the data set with THP-1 [4] and with THP-1 [11] were 39% and 0%, respectively. For the same compound, the inhibition of growth at 10 µM with ACHN [5] came out at 45%; in the data set with HCT-116 [6], 37%; in the data set with NCI-H460 [7] it was 38%; in the data set on PANC-1 [8] it was 36%; in the data set on Calu-1 [10], 31%. Also, the Activity came out at 29% in [3] and 32.3% in [9].
On to `COc1ccc(/C=C/C(=O)c2ccccc2)c(OC)c1`, for which the inhibition at 10 µM with THP-1 [4] was 100%; in the data set with THP-1 [11], 98%. For the same compound, the inhibition of growth at 10 µM in the data set on ACHN [5] was determined as 93%; in the data set with HCT-116 [6], 95%; with NCI-H460 [7], 92%; with PANC-1 [8], 94%; with Calu-1 [10] it was 91%. For the same compound, the values for the Activity in data set [3] and in data set [9] were 79% and 38%, respectively.
With `COc1ccc(/C=C/C(=O)c2ccc(OC)cc2OC)c(OC)c1`, the inhibition at 10 µM came out at 81% in the data set with THP-1 [4] and 2% in the data set on THP-1 [11]. In addition, the inhibition of growth at 10 µM in the data set on ACHN [5] stood at 48%; with HCT-116 [6], 31%; in the data set on NCI-H460 [7] it was 38%; with PANC-1 [8], 43%; in the data set with Calu-1 [10], 32%. In addition, the figures for the Activity in data set [3] and in data set [9] were 35% and 31.3%, respectively.
As to `Nc1ccn([C@@H]2O[C@H](CO)[C@@H](O)C2(F)F)c(=O)n1` [GEMCITABINE], the inhibition of growth at 0.5 µM in the data set on HCT-116 [12] is 76%; in the data set on Calu-1 [13], 70%; in the data set on PANC-1 [14] it was 71%; in the data set on ACHN [15], 70%; with NCI-H460 [16] it was 68%.
On to `COc1ccc(/C=C/C(=O)c2ccc(Cl)cc2Cl)c(OC)c1`, for which the inhibition at 10 µM in the data set on THP-1 [4] is 6%; with THP-1 [11] it was 0%. Further, the inhibition of growth at 10 µM is 35% in the data set on ACHN [5]; 26% in the data set with HCT-116 [6]; 29% in the data set on NCI-H460 [7]; 35% with PANC-1 [8]; 30% in the data set on Calu-1 [10]. In addition, the Activity in data set [3] was 2%; in data set [9], 11.3%.
On to `COc1ccc(/C=C/C(=O)c2ccc(Cl)cc2)c(OC)c1`, for which the results for the inhibition at 10 µM in the data set on THP-1 [4] and in the data set on THP-1 [11] were 12% and 0%, respectively. For the same compound, the inhibition of growth at 10 µM is 28% with ACHN [5]; 22% in the data set on HCT-116 [6]; 29% with NCI-H460 [7]; 29% in the data set with PANC-1 [8]; 28% in the data set with Calu-1 [10]. Besides, the Activity in [3] is 0%; in data set [9], 26.4%.
As for `CN1CC[C@H](c2c(O)cc(O)c3c(=O)cc(-c4ccccc4Cl)oc23)[C@H](O)C1` [ALVOCIDIB], the inhibition of growth at 0.7 µM with NCI-H460 [17] came out at 84%; in the data set on Calu-1 [18] it was 68%; in the data set on HCT-116 [19], 71%; with PANC-1 [20] it was 75%; in the data set on ACHN [21], 68%.
In the case of `COc1ccc(O)c(C(C)(C)C)c1.COc1ccc(O)cc1C(C)(C)C`, in data set [9], the Activity was 74%.
In the case of `COc1cc(/C=C/C(=O)c2ccccc2)cc(OC)c1OC`, the inhibition at 10 µM with THP-1 [4] and in the data set on THP-1 [11] was 100% throughout. Further, the inhibition of growth at 10 µM turned out to be 33% in the data set with ACHN [5]; 0% in the data set on HCT-116 [6]; 15% in the data set with NCI-H460 [7]; 7% in the data set on PANC-1 [8]; 7% in the data set on Calu-1 [10]. The Activity was found to be 73% in [3] and 47.2% in data set [9].
